Drawing on ChEMBL document CHEMBL1133717, “Soft drugs. 12. Design, synthesis, and evaluation of soft bufuralol analogues” (J Med Chem, 2000), this text covers half-life and k for seven compounds.

Assay type in all cases: ADME
Data set [1] in a line: Half-life in rat blood evaluated by enzymatic hydrolysis. Summed up:
(§1)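 Incubation in fresh heparinized male Sprague-Dawley rat blood (used within 30 min) at 37.0 ± 0.1 °C, compound added in methanol at 1:10. Timed samples were quenched in cold methanol and centrifuged; the supernatant (12 µM final) was analysed by HPLC for ester and acid metabolite.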

Data set [2] is described as follows: Half-life was evaluated by chemical hydrolysis. Summed up:
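pH 12.0 buffer (0.01 N NaOH, isotonic phosphate 0.5 mM) at 37.0 ± 0.1 °C, with an initial ester concentration of 120 µM. Timed samples were quenched 1:10 in cold methanol (12 µM final) and analysed by HPLC. The pseudo-first-order rate constant came from a linear regression of ln(peak area) versus time, and the half-life was derived from it.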

Data set [3] can be described thus: Evaluated for apparent pseudo first-order hydrolytic rate constant(K) in chemical hydrolysis.
For a further data set, the species on record is Rattus norvegicus. The data set can be described thus: Evaluation of apparent pseudo-first-order hydrolytic rate constant(k) by enzymatic hydrolysis in rat blood at 37+/-0.1 degree Centigrade. The essentials:
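Freshly drawn heparinized blood from male Sprague-Dawley rats, used within 30 min. Compound in methanol (0.1 mL) was mixed with blood (0.9 mL) at 37.0 ± 0.1 °C. Timed aliquots were mixed with cold methanol, frozen and centrifuged (24 000 rpm, 3 min), giving a final sample concentration of 12 µM. Ester loss was followed by HPLC of the supernatant, and the pseudo-first-order k was obtained from ln(peak area) versus time.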

A short description of data set [4]: Half-life in rat blood; evaluated by enzymatic hydrolysis. The essentials: as §1

Bounds are passed on as bounds.

By half-life is commonly meant how long it takes for the measured level to halve. High values mean slow decline, low ones rapid decline. As for `COC(=O)Cc1cccc2cc(C(O)CNC(C)(C)C)oc12` (centres undefined), the values for the half-life in data set [1] and in data set [2] were less than 0.15 min and 7.2 min, respectively. The k in data set [3] turned out to be 0.096 min⁻¹.

As for `CC(C)(C)NCC(O)c1cc2cccc(CC(=O)OCCC34C[C@H]5C[C@@H](C3)C[C@@H](C4)C5)c2o1` (some centres undefined), the half-life in data set [1] is less than 0.15 min; in data set [2] it was 150 min. The k in data set [3] was 0.0016 min⁻¹.

As for `CC(C)OC(=O)Cc1cccc2cc(C(O)CNC(C)(C)C)oc12` (centres undefined), the figures for the half-life in data set [1] and in data set [2] were 16.6 min and 45.7 min, respectively. The k in the data set filed under Rattus norvegicus was 0.0417 min⁻¹; in data set [3], 0.015 min⁻¹.

For `CCOC(=O)Cc1cccc2cc(C(O)CNC(C)(C)C)oc12` (centres undefined), the half-life in data set [4] is less than 0.15 min; in data set [2], 8.2 min. Also, in data set [3], the k was determined as 0.084 min⁻¹.

Regarding `CC(C)(C)NCC(O)c1cc2cccc(CC(=O)OC(C)(C)C)c2o1` (centres undefined), the half-life was found to be 99 min in data set [1] and 75.7 min in data set [2]. For the same compound, the k in the data set listed under Rattus norvegicus came out at 0.007 min⁻¹; in data set [3], 0.091 min⁻¹.

Turning to `CSCOC(=O)Cc1cccc2cc(C(O)CNC(C)(C)C)oc12` (centres undefined), the half-life in data set [1] is less than 0.15 min; in data set [2], 25 min. For the same compound, in data set [3], the k turned out to be 0.027 min⁻¹.

Turning to `CC(C)(C)NCC(O)c1cc2cccc(CC(=O)OC3CCCCC3)c2o1` (centres undefined), the half-life in data set [1] came to 6.2 min; in data set [2], 15.2 min. Besides, the k in the data set filed under Rattus norvegicus is 0.111 min⁻¹; in data set [3], 0.045 min⁻¹.
